Test results taken from BindingDB's records for doi:10.1016/j.bmcl.2010.09.046 (Human Biomolecular Research Institute, 2010).
pIC50: −log10 of the molar value.

Key:
[1] = biological target: T1, Bcl-2-related protein A1 (Homo sapiens, UniProt Q16548); test: Inhibition of N-terminal FITC BH3 peptide binding to GST-tagged Bfl1 by fluorescence polarization assay
T1 sequence (Q16548 whole entry): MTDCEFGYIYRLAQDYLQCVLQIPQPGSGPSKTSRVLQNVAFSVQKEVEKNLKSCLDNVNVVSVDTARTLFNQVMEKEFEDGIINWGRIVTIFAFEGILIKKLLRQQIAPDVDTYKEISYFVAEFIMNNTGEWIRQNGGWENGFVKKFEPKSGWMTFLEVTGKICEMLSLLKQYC
Procedure, shortened: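 Then FITC-Bid BH3 peptide (5.6 nM working solution) was added and incubated 4 h at room temperature. Ten concentrations in 10% DMSO. Fluorescence polarization read at ex 485/em 530 nm. IC50 from sigmoidal dose-response non-linear regression.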

[2] = biological target: T1, Bcl-2-related protein A1; test: Inhibition of N-terminal FITC BH3 peptide binding to GST-tagged Bfl1 by time resolved-FRET assay
Procedure, shortened: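 10-point 2-fold dilution series in 10% final DMSO, in duplicate wells. FITC-Bid (5.6 nM) plus Tb-antibody (2.5 nM) was then added and incubated 4 h at room temperature. TR-FRET read at ex 340 nm, signal taken as the 520/490 nm emission ratio.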

| SMILES | pIC50 [1] | pIC50 [2] |
| --- | --- | --- |
| CN1CCN(c2cc(O)n(-c3ccc(Cl)c(Cl)c3)c2O)CC1 [1-(3,4-dichlorophenyl)-3-(4-methylpiperazin-1-yl)pyrrolidine-2,5-dione] | < 5.00 | < 5.00 |
| Oc1c(Cl)c(N=Cc2ccccc2)c(O)n1-c1ccc(Cl)c(Cl)c1 [MLS-0067125.0001] | < 4.30 | < 4.30 |
